Measured values reported in paper PMC5973995 (Clinical Pharmacokinetics, 2017).
Read-outs that look alike come from different tables or passages of the source.

Columns and labels:
[1] = cited from earlier work
[2] = tested on: plasma protein; conditions: healthy volunteers and hepatic or renal impairment; cited from earlier work
[3] = tested on: 5-HT1B receptor; conditions: in vitro; cited from earlier work
[4] = tested on: CYP3A4/5; test: In-vitro CYP inhibition in pooled human liver microsomes; assay type: in vitro ADME; conditions: data on file
[5] = tested on: P-glycoprotein (Pgp) transporter; conditions: cited from earlier work
[6] = tested on: SERT; conditions: Japanese and white male individuals, cited from earlier work
[7] = target: CYP2C19 (Homo sapiens, UniProt P33261); test: In-vitro CYP inhibition in pooled human liver microsomes; assay type: in vitro ADME
Chain of CYP2C19 (P33261 whole entry): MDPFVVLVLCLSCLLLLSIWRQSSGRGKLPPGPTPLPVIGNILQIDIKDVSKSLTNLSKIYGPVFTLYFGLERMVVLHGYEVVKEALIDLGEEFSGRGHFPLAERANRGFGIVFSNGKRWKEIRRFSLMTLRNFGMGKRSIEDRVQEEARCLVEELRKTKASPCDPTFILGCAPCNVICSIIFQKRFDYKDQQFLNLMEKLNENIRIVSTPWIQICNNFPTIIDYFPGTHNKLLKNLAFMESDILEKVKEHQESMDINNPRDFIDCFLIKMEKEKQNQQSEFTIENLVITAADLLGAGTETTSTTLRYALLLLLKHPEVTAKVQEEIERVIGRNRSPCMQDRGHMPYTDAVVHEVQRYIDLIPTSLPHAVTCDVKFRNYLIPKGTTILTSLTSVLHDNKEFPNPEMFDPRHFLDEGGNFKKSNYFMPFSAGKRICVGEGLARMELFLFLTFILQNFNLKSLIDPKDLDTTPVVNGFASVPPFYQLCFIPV

[8] = cited from earlier work; remark: listed apart in the source
[9] = target: CYP2E1 (Homo sapiens, UniProt P05181); test: In-vitro CYP inhibition in pooled human liver microsomes; assay type: in vitro ADME; conditions: data on file
Chain of CYP2E1 (P05181 whole entry): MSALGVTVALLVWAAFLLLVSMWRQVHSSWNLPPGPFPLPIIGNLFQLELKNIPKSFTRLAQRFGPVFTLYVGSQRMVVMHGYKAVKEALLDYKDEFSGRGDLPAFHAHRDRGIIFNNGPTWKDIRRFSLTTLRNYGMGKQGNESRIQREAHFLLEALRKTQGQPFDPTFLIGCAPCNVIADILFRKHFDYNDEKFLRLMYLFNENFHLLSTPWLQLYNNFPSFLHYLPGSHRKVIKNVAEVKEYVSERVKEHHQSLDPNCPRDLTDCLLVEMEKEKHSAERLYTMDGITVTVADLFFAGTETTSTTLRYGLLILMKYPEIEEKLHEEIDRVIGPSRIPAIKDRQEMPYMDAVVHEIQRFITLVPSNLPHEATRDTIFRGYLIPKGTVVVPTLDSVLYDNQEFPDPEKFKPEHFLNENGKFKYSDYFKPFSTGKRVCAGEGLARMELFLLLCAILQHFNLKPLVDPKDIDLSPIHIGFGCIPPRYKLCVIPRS

[10] = Tolerability / adverse events in phase I studies; assay type: in vivo, human; conditions: phase I data grouped by CYP2D6-predicted phenotypes
[11] = assay type: in vivo, human; conditions: for AUC(0-inf) / AUC(0-t) / Cmax / Tmax / Vd/F / half-life: both, human, plasma, po; for CL/F: healthy subjects, mean (% CV)
Method in brief: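 Healthy subjects given a single oral dose; plasma parameters derived by non-compartmental analysis of pooled phase I data. Reported as mean and % coefficient of variation, except Tmax as median (minimum–maximum). AUC taken both to infinity and to the last quantifiable concentration. CL/F is total clearance, and Vz/F is the terminal-phase apparent volume after extravascular dosing.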

[12] = tested on: 5-HT1D receptor; conditions: in vitro; cited from earlier work
[13] = once-daily 10 mg; 21 young individuals; cited from earlier work
[14] = tested on: 5-HT1A receptor; conditions: in vitro; cited from earlier work
[15] = cited from earlier work; remark: listed apart in the source
[16] = once-daily dosing; cited from earlier work
[17] = 10 or 40 mg once daily; ICH E14 definitions; cited from earlier work
[18] = Distribution coefficient; assay type: physicochemical; conditions: data on file
[19] = Mass balance, single oral dose of 50 mg 14C-labeled vortioxetine; assay type: in vivo, human; conditions: single oral dose 50 mg 14C-labeled; data on file
[20] = tested on: 5-HT7 receptor; conditions: in vitro; cited from earlier work
[21] = tested on: 5-HT transporter (SERT); conditions: in vitro; cited from earlier work
[22] = cited from earlier work; remark: listed apart in the source
[23] = target: T1, CYP2A6 (Homo sapiens, UniProt P11509); test: In-vitro CYP inhibition in pooled human liver microsomes; assay type: in vitro ADME; conditions: data on file
T1 sequence (P11509 1-494): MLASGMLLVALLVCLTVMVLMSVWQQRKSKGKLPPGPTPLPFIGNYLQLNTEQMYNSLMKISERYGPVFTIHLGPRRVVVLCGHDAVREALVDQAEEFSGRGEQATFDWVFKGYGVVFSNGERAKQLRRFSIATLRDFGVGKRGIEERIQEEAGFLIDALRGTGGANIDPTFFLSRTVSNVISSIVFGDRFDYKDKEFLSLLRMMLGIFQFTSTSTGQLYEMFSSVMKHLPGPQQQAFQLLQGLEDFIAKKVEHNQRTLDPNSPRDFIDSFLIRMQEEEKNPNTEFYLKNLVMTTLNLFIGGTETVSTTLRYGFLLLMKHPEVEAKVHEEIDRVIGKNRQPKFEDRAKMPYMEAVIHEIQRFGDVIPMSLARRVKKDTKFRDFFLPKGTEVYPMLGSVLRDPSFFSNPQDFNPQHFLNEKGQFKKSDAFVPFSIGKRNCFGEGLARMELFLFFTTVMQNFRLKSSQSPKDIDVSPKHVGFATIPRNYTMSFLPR

[24] = within 360 h, single 50-mg 14C dose
[25] = 10 mg daily for 14 days (Fig. 2)
[26] = single dose 10 mg, 65–85 vs 18–45 years
[27] = single dose, 24 male vs 24 female
[28] = mild-to-moderate hepatic impairment, single dose 10 mg (Fig. 2)
[29] = severe hepatic impairment, single dose 5 mg

## Br.Cc1ccc(Sc2ccccc2N2CCNCC2)c(C)c1 [vortioxetine, 1-[2-(2,4-dimethyl-phenylsulfanyl)-phenyl]-piperazine, hydrobromide]
[1]; single 50-mg 14C dose, feces only
  parent drug detected in the feces: 1.5%
[1]; single oral dose 50 mg 14C-labeled
  drug concentration in plasma relative to whole blood: double
[1]; [24]
  drug-related material recovered in feces: 26%
  drug-related material recovered in urine: 59%
  drug-related material recovered in urine and feces: approximately 85%
[2]
  bound to plasma protein: Approximately 99%
  unbound drug: 1%
[3]
  action at 5-HT1B receptor: partial agonist
[4]
  inhibitory in-vitro effect on CYP3A4/5: no inhibitory in-vitro effect
[5]
  I/half maximal inhibitory concentration (Pgp efflux): smaller than 0.1
[5]; in vitro
  Pgp substrate in vitro: poor substrate
  inhibition of Pgp transport in vitro: weak inhibitor
[6]; 5-mg dose
  SERT occupancy: approximately 50%
[6]; 10-mg dose
  SERT occupancy: ~65%
[6]; 20-mg dose
  SERT occupancy: above 80%
[7]; CYP2C19, much smaller than
  ratio of maximum plasma concentration of inhibitor (I) and Ki: smaller than 0.1
[7]; pooled human liver microsomes, CYP isozyme-specific probe substrates, data on file
  inhibitory effect on CYP2C19: inhibitory effect
[8]
  tolerability regardless of degree of renal or hepatic impairment: well tolerated
[8]; rifampin 600 mg daily with vortioxetine 20 mg
  tolerability of combination: well tolerated
[9]
  inhibitory in-vitro effect on CYP2E1: no inhibitory in-vitro effect
[10]
  overall incidence of adverse events, CYP2D6 PMs vs non-PMs: no clinically relevant differences
[11]; after single or multiple dosing (Tables 1, 2)
  time to reach maximum observed plasma concentration: 7 to 11 h
[11]; 5 mg
  AUC(0-inf): 188 ng·h/mL
  AUC(0-t): 157 ng·h/mL
  Cmax: 1.87 ng/mL
  Tmax: 11 h
  Vd/F: 2740 L
  half-life: 69.4 h
[11]; 10 mg
  AUC(0-inf): 273 ng·h/mL
  AUC(0-t): 255 ng·h/mL
  Cmax: 4.6 ng/mL
  Tmax: 8 h
  Vd/F: 2770 L
  half-life: 60.6 h
[11]; 20 mg
  AUC(0-inf): 646 ng·h/mL
  AUC(0-t): 561 ng·h/mL
  Cmax: 8.11 ng/mL
  Tmax: 10 h
  Vd/F: 3290 L
  half-life: 64.3 h
[11]; oral, single or multiple doses (Tables 1, 2)
  estimated total clearance (CL/F): 30 to 41 L/h
[11]; single oral dose 5 mg
  CL/F: 29.62 (35) L/h
[11]; single oral dose 10 mg
  CL/F: 40.52 (40) L/h
[11]; single oral dose 20 mg
  CL/F: 41.47 (60) L/h
[12]
  action at 5-HT1D receptor: antagonist
[13]
  impairment of driving, cognitive function, or psychomotor skills: not to impair
[14]
  action at 5-HT1A receptor: agonist
[15]; [25]
  AUC(0–24) higher in black than white volunteers: 25%
  C max higher in black than white volunteers: 33%
[15]; [26]
  AUC(0–t) higher in elderly than young subjects: 4%
  C max lower in elderly than young subjects: 11%
[15]; [27]
  AUC(0–t) higher in female than male subjects: 18%
  C max higher in female than male subjects: 16%
[16]
  time to steady-state plasma concentrations: ≤ 2 weeks
[17]
  effect on cardiac repolarization: unlikely to affect cardiac repolarization
[18]; pH 3, 25 °C
  distribution coefficient (octanol/water): 2.2
[18]; pH 11, 25 °C
  distribution coefficient (octanol/water): 4.7
[19]
  red blood cell distribution: negligible
[20]
  action at 5-HT7 receptor: antagonist
[21]
  action at 5-HT transporter (SERT): inhibitor
[22]
  fraction of unbound parent drug, hepatically impaired vs healthy: no differences
[22]; [28]
  AUC(0–t) lower than healthy cohorts: up to 9%
  C max lower than healthy cohorts: up to 16%
[22]; [29]
  AUC(0–t) higher than healthy controls: 10%
  C max lower than healthy controls: 24%
[23]
  inhibitory in-vitro effect on CYP2A6: no inhibitory in-vitro effect
